What was measured:
Danio rerio [1] = species: Danio rerio; test: Toxicity in zebrafish assessed as induction of apoptosis at 5 uM treated at 48 hrs post-fertilization measured after 3 days by acridine orange staining method; format: organism-based; settings: in vivo, 72 h
Summary of the method: (§1)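 Zebrafish larvae dosed at 5 uM from 48 hpf for three days (28 °C, E3 medium, 1% DMSO). Stained with acridine orange at 1 mg/mL in E3 for 30 min, then washed 3 × 10 min. Anesthetized with tricaine, mounted in 1% low-melt agarose with tricaine, and examined by microscopy for apoptosis and deformities.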

Danio rerio [2] = species: Danio rerio; test: Toxicity in zebrafish assessed as yolk deformities at 5 uM treated at 48 hrs post-fertilization measured after 3 days by acridine orange staining method; format: organism-based; settings: in vivo, 72 h; summary of the method: as §1
Danio rerio [3] = species: Danio rerio; test: Toxicity in zebrafish assessed as swim bladder deformities at 5 uM treated at 48 hrs post-fertilization measured after 3 days by acridine orange staining method; format: organism-based; settings: in vivo, 72 h; summary of the method: as §1
Danio rerio [4] = species: Danio rerio; test: Toxicity in zebrafish assessed as otic capsule deformities at 5 uM treated at 48 hrs post-fertilization measured after 3 days by acridine orange staining method; format: organism-based; settings: in vivo, 72 h; summary of the method: as §1
Danio rerio [5] = species: Danio rerio; test: (§2) Toxicity in zebrafish assessed as organism survival at 5 uM treated at 48 hrs post-fertilization measured after 3 days; format: organism-based; settings: in vivo, 72 h, 5 µM
Summary of the method: (§3)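 AB wild-type zebrafish embryos dechorionated with pronase at 48 hpf, 3 per well in methylene blue-free E3 medium. Dosed at 5 uM from 10 mM DMSO stocks (1% v/v DMSO). Kept at 28 °C for 72 h without food; survival scored at day 5 versus vehicle controls. Two experiments, each in triplicate.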

ScN2a = test: Cytotoxicity against mouse ScN2a cells up to 32 uM; format: cell-based
Summary of the method: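 ScN2a cells seeded separately in 96-well plates. Calcein cell viability assay run in parallel with the ELISA screen, up to 32 uM maximum.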

[6] = Cytotoxicity against mouse SMB.s15 cells at 20 uM after 5 days by MTT assay; format: cell-based; settings: smb.s15, 120 h
Summary of the method: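 SMB.s15 cells at 12,000 cells/well, exposed to compound for 5 days at 37 °C (DMSO stock diluted via HBSS into medium). Viability measured by MTT assay per the reagent's standard protocol.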

[7] = Antiprion activity against PrPsc infected in mouse ScN2a cells assessed as complete clearance of PrPSc after 5 days by ELISA; format: cell-based; settings: 120 h
Summary of the method: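 ScN2a cells (N2a infected with RML prion strain) seeded at 4×10^5 cells/well in MEM with 10% FBS, GlutaMax, geneticin. Compound added 4 h after seeding, 0.5% final DMSO, 5 days at 37 °C. Lysates captured on D18 Fab-coated ELISA plates overnight at 4 °C, HRP-D13 detection, ABTS, absorbance at 405 nm. Dose-response curves from three independent experiments.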

[8] = Antiprion activity against PrPsc infected in mouse SMB.s15 cells assessed as complete clearance of PrPSc after 5 days by dot blot analysis; format: cell-based; settings: SMB.s15, 120 h
Summary of the method: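 SMB.s15 cells (scrapie-infected, mesodermal origin) in Medium 199 with 10% newborn calf and 5% fetal calf serum, seeded at 12,000 cells/well, 24 h attachment. Compound added from DMSO stock via HBSS dilution, 5 days at 37 °C. Lysates dot-blotted, proteinase K digestion (1 h, 37 °C), guanidine thiocyanate, anti-PrP 6H4 mAb, ECL. Triplicate, PrPSc relative to DMSO-only control.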

[9] = Metabolic stability in mouse liver microsomes assessed as compound remaining after 30 mins by HPLC analysis; format: ADME, Microsome; settings: read-out: Stability
Summary of the method: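 Mouse liver microsomes (0.5 mg/mL stock) in 0.2 M potassium phosphate pH 7.0 with DL-isocitrate, MgCl2 and isocitrate dehydrogenase. Preincubated 5 min at 37 °C, then started with NADPH. Sampled at t=0 and after 30 min at 37 °C, quenched in ice-cold acetonitrile with internal standard. Analysed by C18 HPLC, UV at 267 nm, in triplicate.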

[10] = Solubility of the compound; format: physicochemical
[11] = (§4) Toxicity in zebrafish assessed as mortality rate at 5 uM measured after 72 hrs; format: organism-based, Danio rerio; settings: in vivo, read-out: Activity; summary of the method: as §3
[12] = as §2; format: organism-based, Danio rerio; settings: in vivo; summary of the method: as §3
Danio rerio [13] = species: Danio rerio; test: as §4; format: organism-based; settings: in vivo, 72 h, 5 µM; summary of the method: as §3

Structure (SMILES)	Activity (Danio rerio [1])	Activity (Danio rerio [2])	Activity (Danio rerio [3])	Activity (Danio rerio [4])	Activity (Danio rerio [5])	Activity (ScN2a)	Activity [6]	EC50 [7]	EC50 [8]	remaining at 0.5 h [9]	solubility [10]	mortality at 72 h, 5 µM [11]	survival at 72 h, 5 µM [12]	Activity (Danio rerio [13])
O=C(Nc1ccc(-n2cccn2)cc1)C(=O)c1c[nH]c2ccccc12	Non-toxic	Non-toxic	Non-toxic	Non-toxic	Toxic	Non-toxic	Non-toxic	0.014 µM	0.001 µM	93.6%	Insoluble			
O=C(Nc1ccc(-n2cncn2)cc1)C(=O)c1c[nH]c2ccccc12											Insoluble			
Cc1ccc2c(C(=O)C(=O)Nc3ccc(N4CCOCC4)cc3)c[nH]c2c1	Non-toxic	Non-toxic	Non-toxic	Non-toxic		Non-toxic	Non-toxic		0.0031 µM			20%	100%	
Cc1ccc(NC(=O)C(=O)c2c[nH]c3ccccc23)cc1					Toxic	Non-toxic	Non-toxic	0.206 µM	0.13 µM	64.9%				Non-toxic
COc1ccc(NC(=O)C(=O)c2c[nH]c3ccccc23)cc1						Non-toxic	Non-toxic	0.091 µM	0.011 µM	67.9%		20%	100%	
O=C(Nc1ccc(-n2ccnc2)cc1)C(=O)c1c[nH]c2ccccc12						Non-toxic	Non-toxic	0.016 µM	0.0013 µM		Insoluble			
COc1ccc(NC(=O)C(=O)c2c[nH]c3cc(C#N)ccc23)cc1	Non-toxic	Non-toxic	Non-toxic	Non-toxic		Non-toxic	Non-toxic	0.011 µM	0.0022 µM	87.5%			100%	
O=C(Nc1ccc(-n2cccc2)cc1)C(=O)c1c[nH]c2ccccc12					Toxic	Non-toxic	Non-toxic		0.006 µM		Insoluble			
Cn1ccc(-c2ccc(NC(=O)C(=O)c3c[nH]c4ccccc34)cc2)n1											Insoluble			
O=C(Nc1ccc(-c2nnco2)cc1)C(=O)c1c[nH]c2ccccc12											Insoluble			

From ChEMBL document CHEMBL1909628, “Discovery of 6-substituted indole-3-glyoxylamides as lead antiprion agents with enhanced cell line activity, improved microsomal stability and low toxicity” (Eur J Med Chem, 2011)
